Results taken from ChEMBL document CHEMBL4706489, “Hydrogen sulfide releasing oridonin derivatives induce apoptosis through extrinsic and intrinsic pathways” (Eur J Med Chem, 2020).
The source made the active and inactive calls. The rule behind the calls is not given here.

Columns and labels:
[1] = Selectivity ratio of IC50 for cytotoxicity against human L02 cells to IC50 for antiproliferative activity against human K562 cells; format: toxicity, cell-based; settings: read-out: Ratio IC50
K562 [2] = experiment: Induction of cell cycle arrest in human K562 cells assessed as accumulation at G1 phase at 0.5 uM after 48 hrs by propidium iodide staining based flow cytometric analysis (reference value: 43.24 to 43.37%); format: functional
K562 [3] = experiment: Induction of cell cycle arrest in human K562 cells assessed as accumulation at G2 phase at 0.5 uM after 48 hrs by propidium iodide staining based flow cytometric analysis (reference value: 10.96 to 12.03%); format: functional
K562 [4] = experiment: Induction of cell cycle arrest in human K562 cells assessed as accumulation at G2 phase at 1 uM after 48 hrs by propidium iodide staining based flow cytometric analysis (reference value: 10.96 to 12.03%); format: functional
K562 [5] = experiment: Induction of cell cycle arrest in human K562 cells assessed as accumulation at S phase at 2 uM after 48 hrs by propidium iodide staining based flow cytometric analysis (reference value: 44.73 to 45.96%); format: functional
HepG2 [6] = experiment: Induction of cell cycle arrest in human HepG2 cells assessed as accumulation at S phase at 0.5 uM after 48 hrs by propidium iodide staining based flow cytometric analysis (reference value: 33.22 to 33.58%); format: functional
HepG2 [7] = experiment: Induction of cell cycle arrest in human HepG2 cells assessed as accumulation at G2 phase at 1 uM after 48 hrs by propidium iodide staining based flow cytometric analysis (reference value: 16.48 to 16.97%); format: functional
Procedure, shortened: (§1)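 HepG2 cells were treated with 0, 0.50, 1.0 or 2.0 test agent for 48 h. Cells were washed in cold PBS and fixed in 70% ethanol at −20 °C overnight. DNA-content distribution was measured by flow cytometry. Mean ± SD, three independent experiments.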

HepG2 [8] = experiment: Induction of cell cycle arrest in human HepG2 cells assessed as accumulation at G1 phase at 2 uM after 48 hrs by propidium iodide staining based flow cytometric analysis (reference value: 49.46 to 50.3%); format: functional; procedure, shortened: as §1
K562 [9] = experiment: Induction of apoptosis in human K562 cells assessed as early apoptotic cells at 0.5 uM after 48 hrs by annexin V FITC and propidium iodide staining based flow cytometric analysis (reference value: 2.13%); format: functional
K562 [10] = experiment: Induction of apoptosis in human K562 cells assessed as necrotic cells at 0.5 uM after 48 hrs by annexin V FITC and propidium iodide staining based flow cytometric analysis (reference value: 0.69%); format: functional
K562 [11] = experiment: Induction of apoptosis in human K562 cells assessed as viable cells at 1 uM after 48 hrs by annexin V FITC and propidium iodide staining based flow cytometric analysis (reference value: 96.76%); format: functional; settings: read-out: Activity
K562 [12] = experiment: Induction of apoptosis in human K562 cells assessed as early apoptotic cells at 1 uM after 48 hrs by annexin V FITC and propidium iodide staining based flow cytometric analysis (reference value: 2.13%); format: functional
K562 [13] = experiment: Induction of apoptosis in human K562 cells assessed as necrotic cells at 1 uM after 48 hrs by annexin V FITC and propidium iodide staining based flow cytometric analysis (reference value: 0.69%); format: functional
K562 [14] = experiment: Induction of apoptosis in human K562 cells assessed as necrotic cells at 2 uM after 48 hrs by annexin V FITC and propidium iodide staining based flow cytometric analysis (reference value: 0.69%); format: functional
HepG2 [15] = experiment: Induction of apoptosis in human HepG2 cells assessed as late apoptotic cells at 0.5 uM after 48 hrs by annexin V FITC and propidium iodide staining based flow cytometric analysis (reference value: 3.17%); format: functional
HepG2 [16] = experiment: Induction of apoptosis in human HepG2 cells assessed as viable cells at 1 uM after 48 hrs by annexin V FITC and propidium iodide staining based flow cytometric analysis (reference value: 93.5%); format: functional; settings: read-out: Activity
HepG2 [17] = experiment: Induction of apoptosis in human HepG2 cells assessed as early apoptotic cells at 1 uM after 48 hrs by annexin V FITC and propidium iodide staining based flow cytometric analysis (reference value: 2.89%); format: functional
HepG2 [18] = experiment: Induction of apoptosis in human HepG2 cells assessed as necrotic cells at 1 uM after 48 hrs by annexin V FITC and propidium iodide staining based flow cytometric analysis (reference value: 0.89%); format: functional
HepG2 [19] = experiment: Induction of apoptosis in human HepG2 cells assessed as early apoptotic cells at 2 uM after 48 hrs by annexin V FITC and propidium iodide staining based flow cytometric analysis (reference value: 2.89%); format: functional
K562 [20] = experiment: Induction of mitochondrial membrane potential loss in human K562 cells after 48 hrs by JC1 staining based flow cytometric analysis; format: functional, cell-based; settings: dose 0.5-2 µM
Procedure, shortened: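 K562 and HepG2 cells in 6-well plates were exposed for 48 h at 0, 0.50, 1.0 and 2.0 µM, with DMSO vehicle control. After trypsinization, cells were stained with JC-1 (0.5 mg/mL) at 37 °C in darkness for 30 min, then washed with PBS. Membrane potential was read by flow cytometry. Mean ± SD, three independent experiments.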

K562 [21] = experiment: Induction of apoptosis in human K562 cells assessed as increase in cleaved caspase-3 at 1 uM after 24 hrs by chemiluminescence based apoptosis array method; format: functional, cell-based
Procedure, shortened: (§2)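 K562 cells were treated with 1 test agent for 24 h. Diluted total-cell lysates were applied to a human apoptosis antibody array covering 35 apoptosis-related proteins for 24 h. Unbound protein was washed off, and arrays were probed with a biotinylated detection antibody for 1 h. Relative expression was read from chemiluminescent signal by digital imaging.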

K562 [22] = experiment: Induction of apoptosis in human K562 cells assessed as increase in Bax protein expression at 1 uM after 24 hrs by chemiluminescence based apoptosis array method; format: functional, cell-based; procedure, shortened: as §2
K562 [23] = experiment: Induction of apoptosis in human K562 cells assessed as decrease in C-IAP2 protein expression at 1 uM after 24 hrs by chemiluminescence based apoptosis array method; format: functional, cell-based; procedure, shortened: as §2
K562 [24] = experiment: Induction of apoptosis in human K562 cells assessed as decrease in livin protein expression at 1 uM after 24 hrs by chemiluminescence based apoptosis array method; format: functional, cell-based; procedure, shortened: as §2
[25] = Cytotoxicity against human PBMC cells assessed as cell viability after 72 hrs by MTT assay
MCF7 = experiment: Antiproliferative activity against human MCF7 cells assessed as reduction in cell viability after 72 hrs by MTT assay; settings: MCF7, 72 h
HepG2 [26] = experiment: Antiproliferative activity against human HepG2 cells assessed as reduction in cell viability after 72 hrs by MTT assay; settings: HepG2, 72 h
HCT-116 = experiment: Antiproliferative activity against human HCT-116 cells assessed as reduction in cell viability after 72 hrs by MTT assay; settings: HCT-116, 72 h
K562 [27] = experiment: Induction of apoptosis in human K562 cells after 48 hrs by annexin V FITC and propidium iodide staining based flow cytometric analysis; settings: dose 0.5-2 µM
HepG2 (human) = experiment: Induction of apoptosis in human HepG2 cells after 48 hrs by annexin V FITC and propidium iodide staining based flow cytometric analysis; settings: dose 0.5-2 µM

C=C1C(=O)[C@]23[C@H](OC(=O)CCC(=O)OCCCCCCOc4ccc(-c5cc(=S)ss5)cc4)[C@H]1CC[C@H]2[C@@]12CO[C@@]3(O)[C@@H](O)[C@@H]1C(C)(C)CC[C@@H]2OC(C)=O
selectivity ratio [1]: 20
Activity (K562 [2]): 38.61%
Activity (K562 [3]): 11.07%
Activity (K562 [4]): 10.32%
Activity (K562 [5]): 62.64%
Activity (HepG2 [6]): 31.41%
Activity (HepG2 [7]): 11.5%
Activity (HepG2 [8]): 65.1%
Activity (K562 [9]): 7.1%
Activity (K562 [10]): 1.1%
viability at 1 µM (K562 [11]): 79.1%
Activity (K562 [12]): 11.39%
Activity (K562 [13]): 1.16%
Activity (K562 [14]): 1.57%
Activity (HepG2 [15]): 10.09%
viability at 1 µM (HepG2 [16]): 60.5%
Activity (HepG2 [17]): 25.53%
Activity (HepG2 [18]): 1.26%
Activity (HepG2 [19]): 26.44%
Activity (K562 [20]): Dose-dependent effect
Activity (K562 [21]): Active
Activity (K562 [22]): Active
Activity (K562 [23]): Active
Activity (K562 [24]): Active
IC50 [25]: > 50 µM
IC50 (MCF7): 16.1 µM
IC50 (HepG2 [26]): 2.57 µM
IC50 (HCT-116): 5.81 µM
Activity (K562 [27]): Dose-dependent effect
Activity (HepG2 (human)): Dose-dependent effect
